# CYP2C9 inhib: blockers of cytochrome P450 2C9 activity – biochemical, luminescence, ADME assay, primary screen; P11712; inhibition, % at 5 µM; AID 777, 2007; 96,000 tested, 20% active; CYP2C9 Supersomes, luciferin-H conversion;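 active = blocking of liver enzyme CYP2C9 beyond about 50% at 5 µM, limit read from the data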
# Ecoli WT expand: growth inhibitors of wild-type E. coli, primary screen, strain BW25113, expanded library, OD600. OD600 absorbance. growth inhibition, % at 100 µM. 98,000 tested, 0.15% active;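 active = growth inhibition above about 50% at one test dose, limit read from the data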;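 note: growth measured after 20 h incubation at 37 °C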
# CYP2C19 act: human CYP2C19 activators, primary screen, biochemical, luminescence; activation factor at 5 µM; AID 1025, 2008; recombinant CYP2C19, luciferin-H EGE luminescence; stronger effect = higher value; 0 = fully inhibited enzyme, 1 = untreated enzyme; 96,000 tested, under 10 active; Cytochrome P450 2C19 (Homo sapiens), P33261;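 active = activation factor of at least 2 at 5 µM in the primary screen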;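 note: 0 = wells with 2.5 mM tranylcypromine and 1 = vehicle-only wells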
# Target sequence (P33261 whole entry, looked up): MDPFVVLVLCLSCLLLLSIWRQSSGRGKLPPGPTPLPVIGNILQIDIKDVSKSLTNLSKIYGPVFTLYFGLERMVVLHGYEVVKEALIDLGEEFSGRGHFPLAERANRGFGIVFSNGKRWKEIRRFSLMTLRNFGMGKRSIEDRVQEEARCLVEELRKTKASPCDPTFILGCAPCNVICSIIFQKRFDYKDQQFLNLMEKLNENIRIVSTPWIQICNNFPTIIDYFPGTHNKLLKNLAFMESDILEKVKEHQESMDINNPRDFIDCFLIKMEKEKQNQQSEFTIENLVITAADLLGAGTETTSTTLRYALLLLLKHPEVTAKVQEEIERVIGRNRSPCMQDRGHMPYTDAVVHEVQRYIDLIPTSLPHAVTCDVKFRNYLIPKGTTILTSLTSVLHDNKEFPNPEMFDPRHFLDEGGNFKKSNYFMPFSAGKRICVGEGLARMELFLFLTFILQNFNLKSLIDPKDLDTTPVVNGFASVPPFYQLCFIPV
# CYP2C9 activ: human CYP2C9 activators, primary screen, biochemical, luminescence; activation factor at 5 µM; recombinant CYP2C9, luciferin-H conversion; stronger effect = higher value; factor 1 = untreated enzyme, 0 = blocked; AID 1024, 2008; 96,000 tested, 1.4% active;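 active = activation factor of 2 or more for CYP2C9 at a 5 µM dose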;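 note: 0 = sulfaphenazole-blocked wells and 1 = vehicle-only wells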
# Ecoli tolC: growth inhibitors of E. coli tolC mutant, primary screen, strain BW25113 ΔtolC::kan, 384-well. OD615. AID 573, 2007. 65,000 tested, 2.2% active. growth inhibition, % at 10 µM (by protocol);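 active = growth inhibition at or above a cutoff equal to the mean over every tested compound plus 3 SD, cut at about 60% in these data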;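 note: growth measured after 20 h incubation at 37 °C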
#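 Test system – E. coli BW25113 ΔtolC::kan, tolC deletion mutant strain · Detection – OD at 615 nm · Buffer or medium – LB with kanamycin 50 µg/mL · Times – 20 h compound exposure of bacteria at 37 °C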
# CYP2C19 inh: blockers of cytochrome P450 2C19 activity – biochemical, luminescence, ADME assay, primary screen | P33261 | CYP2C19 Supersomes, luciferin-H EGE luminescence, 30 min | inhibition, % at 5 µM | 96,000 tested, 21% active;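 active = CYP2C19 inhibition above a set limit at 5 µM in the primary screen, cut at about 50% in these data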;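 note: plate controls were negative control wells for no effect and 2.5 mM tranylcypromine positive control for full effect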
# Starred values were filed as active, the others as inactive; . = no result shown. An excerpt weighted towards active compounds, which were near 29% of everything screened.
SMILES,CYP2C9 inhib,Ecoli WT expand,CYP2C19 act,CYP2C9 activ,Ecoli tolC,CYP2C19 inh
CCC(=O)OCCNc1cc(Sc2nc3ccccc3s2)c2nonc2c1[N+](=O)[O-],53.9*,8.0,0.7,0.5,.,30.6
CCOC(=O)c1c(CN2CCN(C)CC2)n(C)c2cc(Br)c(OC)cc12,55.8*,5.0,0.5,0.4,-12.1,49.8
CC(=O)Nc1sc(C)c(C)c1CN1CCN(S(=O)(=O)c2ccccc2)CC1,6.0,-13.0,0.9,0.9,16.8,9.2
CCOC(=O)c1nnn(-c2nonc2-n2cccc2)c1CCl,68.2*,9.0,0.8,0.3,.,22.8
Cc1cccc(N(C(=O)c2csnn2)C(C(=O)NC(C)(C)C)c2cccs2)c1 (stereo not given),6.6,-5.0,0.7,0.9,.,31.0
COC(=O)c1cc(NC(=O)Nc2ccccc2OC)cc(C(=O)OC)c1,17.7,-13.0,0.9,0.8,.,14.2
CN(C(=O)C12CC3CC(CC(C3)C1)C2)C1(C)CCS(=O)(=O)C1 (stereo not given),-9.2,2.0,1,1.1,-7.1,-1.1
COC(=O)c1ccc(Oc2nc3ccccc3n3c(C)nnc23)cc1,.,.,.,.,8.2,.
COc1cccc(C(=O)CSc2nnnn2C)c1,0.7,5.0,0.3,1,-4.3,71.8*
Cc1ccc(-c2csc3ncnc(SCC(=O)Nc4nnc(C)s4)c23)cc1,-2.2,-5.0,1.2,1,.,-17.0
O=C(NCCc1ccccc1)C1CCN(S(=O)(=O)c2ccc(-c3nn[nH]n3)cc2)CC1,83.1*,3.0,1,0.2,-19.1,4.6
Cc1noc(C)c1S(=O)(=O)Nc1ccc(C(=O)N2CCN(c3cccc(Cl)c3)CC2)cc1,79.4*,0.0,1.1,0.2,.,-5.7
O=C(CN1CCN(c2ccccn2)CC1)NC(=O)NC1CCCCC1,44.4,5.0,0.9,0.6,4.2,10.1
S=P(c1ccc(N2CCOCC2)cc1N1CCOCC1)(N1CCOCC1)N1CCOCC1,17.7,.,0.7,0.8,-4.5,25.4
CCCCN(C(=O)NC(=O)C1=C(N2CCOCC2)/C(=C/c2ccccc2)CC1)S(C)(=O)=O,77.9*,-18.0,0.2,0.2,7.7,79.0*
O=C(CCC1CCCC1)Nc1ccon1,11.9,15.0,0.7,0.9,-5.1,25.8
CCOc1ccccc1N1CCN(CC(O)COc2ccc3c(C)cc(=O)oc3c2)CC1 (stereo not given),14.7,11.0,0.8,0.9,-2.4,19.6
COc1cc(C#CC#CCN2CCCCC2)ccc1O,-75.5,34.0,0.5,1.8,24.1,47.5
CS(=O)(=O)N1CCN(c2ccccc2NC(=O)c2ccc(-c3ccc(Cl)cc3Cl)o2)CC1,50.5*,-15.0,0.8,0.5,6.2,25.0
Cc1ccc(C(=O)N2CC(C)OC(C)C2)c(Cl)c1 (stereo not given),-5.3,9.0,0.8,1.1,.,20.0
COc1ccccc1C1C2=C(N=C3SCC(=O)N31)c1ccccc1CC2 (stereo not given),-11.0,-6.0,1.1,1.1,-16.9,-11.2
COc1ccc2[nH]c(C)c(CN3CCCC(C)C3)c(=O)c2c1 (stereo not given),.,.,.,.,-15.0,.
CCNC(=O)NC(=O)COC(=O)c1ccccc1SCC(=O)NC(=O)NCC,82.7*,-7.0,0.4,0.2,11.4,56.0*
Cc1ccc(N2C(=O)CC(n3ccnc3)C2=O)cc1C (stereo not given),5.1,3.0,0.4,0.9,.,57.6*
Fc1ccc(Nc2ncnc3sc4c(c23)CCC4)cc1,61.0*,5.0,0.1,0.4,.,88.5*
SMILES,CYP2C9 inhib,Ecoli WT expand,CYP2C19 act,CYP2C9 activ,Ecoli tolC,CYP2C19 inh
Cc1ccc(C(=O)CSc2nnc(-c3cccs3)n2C)o1,11.2,-1.0,0.5,0.9,0.0,50.6*
O=C(NC1(C(F)(F)F)C(=O)Nc2c1c(=O)[nH]c(=O)n2-c1ccc(F)cc1)c1cccnc1 (stereo not given),-3.5,3.0,1.1,1,.,-12.0
O=C(NCc1nc2ccccc2[nH]1)c1ccc(Cl)c(S(=O)(=O)N2CCCC2)c1,45.1,25.0,0.3,0.5,27.9,65.4*
O=C(N/N=C/C1CCCCC1)c1ccccn1,10.6,0.0,0.9,0.9,.,5.9
CCOC(=O)N1CCN(C(=O)c2ccc(Cl)c(S(=O)(=O)N3CCOCC3)c2)CC1,8.8,-2.0,1,0.9,-15.4,0.7
CCOC(=O)C1CCCN(C(=O)c2cc3c(-c4cccc(OC)c4)nn(C)c3s2)C1 (stereo not given),68.0*,-4.0,0.6,0.3,48.3,36.9
O=C(Cn1c(=O)n(Cc2ccccc2)c(=O)c2ccccc21)NCc1ccco1,24.6,4.0,0.5,0.8,.,51.9*
CCOC(=O)c1oc2ccc(S(=O)(=O)n3nc(-c4ccc(Cl)cc4)cc3N)cc2c1C,98.7*,-1.0,0.8,0,.,16.2
Cc1ccnc(SCC(=O)Nc2c(C)n(C)n(-c3ccccc3)c2=O)n1,-20.6,2.0,1.2,1.2,.,-16.5
CCOC(=O)c1cncc(NC(=O)c2ccccc2)c1,2.3,4.0,0.8,1,-27.1,21.1
O=C(O)CCCNS(=O)(=O)c1cccc2nsnc12,1.0,-3.0,1.1,1,.,-6.3
C/C(Cc1ccccc1)=N\NC(=O)CCCCCC(=O)N/N=C(\C)Cc1ccccc1,10.2,0.0,0.4,0.9,.,57.0*
COc1ccc(-c2cn3c(C)c(C(=O)N4CCN(c5ccc(OC)cc5)CC4)sc3n2)cc1,.,.,.,.,-11.5,.
O=C(NC1CCCCC1)c1noc2c1CCCCC2,20.4,3.0,0.1,0.8,4.0,94.3*
COc1ccc(N2CC(C(=O)NCCCN3CCOCC3)CC2=O)cc1 (stereo not given),13.2,3.0,1,0.9,-5.0,1.1
COc1ccccc1CNC(=O)C1CCCN(S(=O)(=O)c2cnc[nH]2)C1 (stereo not given),90.0*,6.0,0,0.1,-3.3,96.6*
O=C(CSc1ccc2nnc(-c3ccncc3)n2n1)Nc1ccc2c(c1)OCCO2,56.5*,0.0,0.9,0.4,-6.9,6.0
COc1ccc(-n2c(SCC(=O)Nc3ccccc3)nc3c(c2=O)SCC3)cc1,32.9,-7.0,0.6,0.7,14.1,42.3
N#Cc1c2c(c(NCCN3CCOCC3)n3c1nc1ccccc13)CCCC2,86.0*,-6.0,0.5,0.1,-23.4,53.0*
Cc1ccc(-c2nc(CS(=O)CC(=O)NCc3ccccc3)c(C)o2)cc1 (stereo not given),34.7,8.0,0.8,0.7,6.5,18.3
CSCCC(NC(=O)c1ccc(Cl)cc1)C(=O)NC(C)(C)C (stereo not given),62.3*,3.0,0.6,0.4,.,44.5
CCOc1ccc2[nH]c(=O)c(CN(CCc3ccccc3)C(=O)c3cnccn3)cc2c1,40.5,-3.0,0.5,0.6,-6.6,51.4*
Cc1ccc(C)c(S(=O)(=O)N2C(=S)NC(=O)C2CC(C)C)c1 (stereo not given),79.7*,-1.0,0.5,0.2,.,48.0
CC(C)Cc1nc(S(=O)(=O)c2ccc(Cl)cc2)c(N2CCOCC2)o1,3.5,0.0,0.4,1,-0.9,57.2*
Cc1nc2scc(-c3cccs3)c2c(=O)n1-n1cccc1,58.4*,4.0,0.5,0.4,-0.6,52.7*
O=C1c2ccc3c4c(ccc(c24)C(=O)N1Cc1cccnc1)C(=O)N(Cc1cccnc1)C3=O,-4.2,-9.0,1.1,1,.,-11.7

# Compound activity from PubChem BioAssay.
